A selection: hits, their analogues and other compounds. The true share with any hit is near 4.1%.
KCNK3 block: human KCNK3 channel inhibitors, primary screen, CHO cells, FluxOR thallium flux, B-score; Potassium channel subfamily K member 3 (Homo sapiens), O14649; FluxOR fluorescence; active compounds read low; B-score at 10 µM; actives 0.84% (n = 340,000); AID 602410, 2012;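 active means B-score under library mean minus 4 SD, starting fluorescence ratio at most library mean plus 5 SD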;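 further: more negative B-score means stronger inhibition of thallium flux through KCNK3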
KCNK9 inh: KCNK9 potassium channel inhibitors, primary screen, HEK293 cells, thallium flux; Potassium channel subfamily K member 9 (Homo sapiens), Q9NPC2; FluxOR thallium flux fluorescence; active compounds read low; B-score at 10 µM; actives 1.2% (n = 310,000); AID 488922, 2010;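 active means ratio B-score over 3 SD below the library mean, with starting fluorescence within 5 SD of its mean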;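 further: negative B-score means less thallium flux so channel inhibition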
hERG rescue: hERG rescue from dofetilide block, primary screen, cell-based, CHO-hERG, FluxOR thallium flux, dofetilide IC70; Voltage-gated inwardly rectifying potassium channel KCNH2 (Homo sapiens), Q12809; dofetilide IC70 present; activation (rescue from dofetilide block), less the hit threshold, % at 10 µM; actives 0.51% (n = 310,000); AID 1511, 2009;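 active means activation above the mean of controls blocked by dofetilide plus 5 SD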;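 further: thallium influx through hERG after potassium depolarization seen as dye fluorescence rise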
Target sequence (Q12809 whole entry, looked up): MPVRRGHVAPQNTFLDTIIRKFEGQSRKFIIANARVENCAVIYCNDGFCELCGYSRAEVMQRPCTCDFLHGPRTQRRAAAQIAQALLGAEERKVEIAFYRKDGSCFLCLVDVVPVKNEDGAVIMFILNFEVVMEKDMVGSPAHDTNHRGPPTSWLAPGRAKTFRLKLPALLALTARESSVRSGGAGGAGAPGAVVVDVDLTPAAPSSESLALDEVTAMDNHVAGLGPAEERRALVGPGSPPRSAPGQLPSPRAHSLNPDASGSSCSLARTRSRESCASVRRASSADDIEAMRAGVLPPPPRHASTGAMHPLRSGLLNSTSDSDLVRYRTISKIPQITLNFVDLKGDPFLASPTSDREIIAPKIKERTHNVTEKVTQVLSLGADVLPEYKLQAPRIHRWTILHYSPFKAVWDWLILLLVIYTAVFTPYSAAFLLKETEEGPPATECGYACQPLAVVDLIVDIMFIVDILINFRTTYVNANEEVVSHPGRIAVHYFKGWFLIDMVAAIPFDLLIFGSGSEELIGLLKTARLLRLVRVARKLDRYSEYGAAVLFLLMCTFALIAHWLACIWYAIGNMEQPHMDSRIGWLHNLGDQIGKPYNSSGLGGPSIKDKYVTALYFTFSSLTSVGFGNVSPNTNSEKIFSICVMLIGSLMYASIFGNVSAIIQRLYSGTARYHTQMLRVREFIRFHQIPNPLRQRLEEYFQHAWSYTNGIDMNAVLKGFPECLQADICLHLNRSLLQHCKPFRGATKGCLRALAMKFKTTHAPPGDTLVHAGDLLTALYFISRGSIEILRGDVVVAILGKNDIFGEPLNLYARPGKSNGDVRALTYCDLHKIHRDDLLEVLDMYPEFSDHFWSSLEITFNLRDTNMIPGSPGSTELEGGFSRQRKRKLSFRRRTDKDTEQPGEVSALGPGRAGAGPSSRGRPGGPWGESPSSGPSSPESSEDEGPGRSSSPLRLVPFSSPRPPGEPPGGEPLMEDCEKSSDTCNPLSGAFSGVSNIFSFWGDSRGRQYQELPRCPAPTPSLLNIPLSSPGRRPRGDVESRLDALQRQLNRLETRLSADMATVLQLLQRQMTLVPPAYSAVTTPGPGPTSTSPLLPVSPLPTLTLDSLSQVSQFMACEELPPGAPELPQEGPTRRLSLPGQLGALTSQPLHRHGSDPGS
KCNQ1 pot: potentiators or activators of KCNQ1 channel, primary screen, cell-based, thallium flux, high-throughput; AID 2648, 2010; Potassium voltage-gated channel subfamily KQT member 1 (Homo sapiens), P51787; B-score at 10 µM; CHO-K1 KCNQ1, thallium flux FluxOR fluorescence; active compounds read high; actives 0.35% (n = 310,000);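 active means fluorescence ratio B-score, a plate-corrected score, at least three library SD, with initial intensity B-score within 5 SD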
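System: Stable KCNQ1 CHO-K1 line | Incubation: 90 min dye loading and 20 min compound exposure, both at room temperature | Measure: Ratio B score | Medium: Assay buffer for compound exposure, DMSO matched across wells | Compound dosing: Single-concentration screen | Probe or stimulus: K+/Tl+ depolarizing stimulus | Measured by: Kinetic FluxOR fluorescence, 10 s baseline plus 110 s post-stimulus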
KCNQ1 inh: inhibitors of human KCNQ1 channel, primary screen, cell-based, thallium flux, high-throughput; B-score at 10 µM; actives 1.3% (n = 310,000); Potassium voltage-gated channel subfamily KQT member 1 (Homo sapiens), P51787; CHO-K1 KCNQ1, FluxOR thallium flux fluorescence; active compounds read high;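 active means compounds whose thallium flux B-score, printed positive for inhibition, exceeds three library SD while starting fluorescence stays within three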;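 further: channel opened by potassium depolarization with thallium stimulus after 20 min compound exposure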
KCC2 mod: KCC2 cotransporter modulators, thallium flux, primary screen, cell-based, HEK293 KCC2, FluoZin-2 fluorescence, MLSMR | B-score of Tl+ flux slope (higher = more flux/activation; lower = inhibition) at 10 µM | Solute carrier family 12 member 5 (Homo sapiens), Q9H2X9 | actives 2.2% (n = 190,000) | KCC2 cells, thallium flux FluoZin-2 fluorescence;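 active means thallium flux slope and its plate-corrected score both differing from the plate sample mean at a set confidence after two filtering rounds, in either direction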;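 further: slope of fluorescence scaled to starting intensity during 10 to 20 s after thallium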
KCC2 secondary: KCC2 modulators in sodium-free buffer, confirmation, cell-based, HEK293 KCC2, thallium flux, secondary assay | shares compounds with KCC2 mod | FluoZin2 fluorescence; active compounds read high | normalised thallium flux (F/F0 slope) at 10 µM | actives 15% (n = 3,700) | AID 1713, 2009;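 active means thallium flux slope above the same plate's solvent-only control mean plus 3 SD; inconclusive means the two replicate wells disagree; inactive means no significant difference from solvent-only control wells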
KCC2 bumet counter: thallium flux persisting under bumetanide in KCC2 cells, confirmation, counter-screen for KCC2 modulator project, cell-based, HEK293 KCC2, FluoZin2, secondary assay 3; shares compounds with KCC2 mod; normalized thallium flux at 10 µM; HEK293-KCC2 + bumetanide/ouabain; active compounds read high; actives 49% (n = 3,700);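 active means thallium entry rate above the same plate's blocked-transporter control wells by more than 3 SD; inconclusive means the two repeat wells disagree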;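 further: raw slope of fluorescence over initial fluorescence between 10 and 20 s after thallium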
KCC2 secondary2: KCC2 modulators without ouabain present, confirmation, cell-based, HEK293 KCC2, thallium flux, FluoZin2, secondary assay 2; shares compounds with KCC2 mod; thallium flux FluoZin2 fluorescence; actives lie on both sides; F/F0 rise rate, 10–20 s post-thallium; normalized thallium flux at 10 µM; actives 23% (n = 3,700);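 active means thallium flux slope more than 3 SD above or below the plate's solvent-only control mean, mostly below; inconclusive means the two repeat wells disagreed; inactive means no significant shift from solvent-only controls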
HEK293 Tl flux: thallium flux modulation in parental HEK cells, confirmation, counter-screen for KCC2 modulator project, cell-based, counterscreen 1; thallium flux rate (normalised fluorescence) at 10 µM; HEK293 parental cells, thallium flux FluoZin2, ouabain; baseline-ratio fluorescence slope, 10–20 s after thallium; shares compounds with KCC2 mod; AID 1716, 2009; actives 46% (n = 3,700);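 active means thallium flux rate significantly above the same plate's solvent-only control wells, beyond their mean plus 3 SD; inconclusive means the two replicate wells gave conflicting results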
KCC2 retest ouab: KCC2 inhibitors and activators, ouabain retest, confirmation, HEK-KCC2 cells; shares compounds with KCC2 mod; HEK293-KCC2, thallium flux FluoZin2 fluorescence; bidirectional: low = inhibitor, high = activator; raw Tl+ flux slope (below DMSO = inhibition, above = activation) at 10 µM; actives 48% (n = 3,700); AID 1717, 2009;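 active means thallium flux slope beyond 3 SD from same-plate DMSO control mean in most replicates, usually higher, sometimes lower; inconclusive means repeat tests gave conflicting results; inactive means no significant difference from controls in most replicates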;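 further: slope of initial-normalized fluorescence between seconds 10 and 20 after thallium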
HEK293 Tl flux2: native HEK Tl+ uptake effects, second counter-screen – HEK cells, counterscreen 2, counter-screen for KCC2 modulator project, confirmation. shares compounds with KCC2 mod. HEK293 parental, thallium flux FluoZin-2 fluorescence slope. thallium flux slope at 10 µM. actives 33% (n = 3,700);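 active means thallium flux slope above the same plate's solvent-control mean plus 3 SD in both duplicate wells; inconclusive means duplicate wells that disagreed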;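 further: run without ouabain in cells lacking the KCC2 cotransporter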
Numbers stand for hits; – = inactive; ? = inconclusive; · = no result shown.

SMILES	KCNK3 block	KCNK9 inh	hERG rescue	KCNQ1 pot	KCNQ1 inh	KCC2 mod	KCC2 secondary	KCC2 bumet counter	KCC2 secondary2	HEK293 Tl flux	KCC2 retest ouab	HEK293 Tl flux2
O=C(Nc1nc(SCc2ccc(F)cc2)ns1)c1ccco1	–	–	–	–	–	-3.72	–	?	0.0213	?	0.0118	–
O=C(Nc1nnc(SCc2ccc(F)cc2)s1)c1ccccn1	–	–	–	–	–	44	–	0.039	?	0.036	0.036	0.027
CC(=O)Nc1ccc(S(=O)(=O)Nc2c(C)nn(-c3ccccc3)c2C)cc1	–	–	–	–	–	·	–	–	–	?	–	–
C=CCN(c1cccc(C(F)(F)F)c1)S(=O)(=O)c1cccc(C(=O)OCC(=O)NCCC)c1	–	–	–	–	–	-4.22	?	–	0.0244	0.00585	0.0142	?
O=C(COc1ccc(Cl)cc1Cl)NNC(=S)NCc1ccco1	–	–	–	–	–	–	·	·	·	·	·	·
O=C(CNC(=O)c1ccc(Cl)cc1)OCC(=O)c1ccccc1	–	–	–	–	–	·	·	·	·	·	·	·
CCOc1ccc(C(=O)NCCc2ccccc2)cc1	–	–	–	–	–	–	·	·	·	·	·	·
O=C(Nc1nnc(-c2cccnc2)o1)c1cccc(Cl)c1	–	–	–	–	–	14.3	?	0.0271	–	?	0.0339	–
NC1=NC[C@@H](Cc2ccc(O)cc2)N1CCc1cccc(F)c1	–	–	–	–	–	–	·	·	·	·	·	·
O=C(OC(C(=O)NC1CCCC1)c1cccnc1)C1=Cc2ccccc2OC1 (stereo not given)	–	–	–	–	–	-3.2	–	?	–	–	–	–
Clc1ccc(-c2nnc3sc(Cc4cccs4)nn23)c(Cl)c1	–	–	–	–	–	·	–	–	–	–	0.018	0.011
C=CCn1c(Cc2cccs2)nnc1SC/C=C/c1ccccc1	–	–	–	–	–	-4	–	?	?	0.0053	0.014	0.0085
O=C(CN1C(=O)NC(Cc2ccccc2)C1=O)NC(=O)NC1CCCCC1 (stereo not given)	–	–	–	–	–	-4.6	–	–	?	–	0.015	–

High-throughput results from PubChem BioAssay.
